ChEMBL document CHEMBL4184147, “Polyphenolic Phytochemicals in Cancer Prevention and Therapy: Bioavailability versus Bioefficacy” (J Med Chem, 2017)

Assays:
NCI-H460 [1] = assay: Cytotoxicity against human NCI-H460 cells assessed as decrease in cell viability after 48 hrs by MTT assay; assay type: functional, cell-based; conditions: NCI-H460, 48 h
BXPC-3 [2] = assay: Cytotoxicity against human BxPC3 cells assessed as decrease in cell viability after 48 hrs by MTT assay; assay type: functional, cell-based; conditions: BXPC-3, 48 h
PANC-1 [3] = assay: Cytotoxicity against human PANC1 cells assessed as decrease in cell viability after 48 hrs by MTT assay; assay type: functional, cell-based; conditions: PANC-1, 48 h
[4] = Cytotoxicity against human MML1 cells assessed as decrease in cell viability after 48 hrs by MTT assay; assay type: functional, cell-based
SK-MEL-2 [5] = assay: Cytotoxicity against human SK-MEL-2 cells assessed as decrease in cell viability after 48 hrs by MTT assay; assay type: functional, cell-based; conditions: SK-MEL-2, 48 h
MDA-MB-231 [6] = assay: Cytotoxicity against human MDA-MB-231 cells assessed as cell viability at 18 uM after 48 hrs by MTT assay; assay type: functional; conditions: MDA-MB-231, 48 h, read-out: Activity
T47D [7] = assay: Cytotoxicity against human T47D cells assessed as cell viability at 18 uM after 48 hrs by MTT assay; assay type: functional; conditions: read-out: Activity
HT-29 [8] = assay: Cytotoxicity against human HT-29 cells assessed as cell viability at 18 uM after 48 hrs by MTT assay; assay type: functional; conditions: HT-29, 48 h, read-out: Activity
COLO 201 [9] = assay: Cytotoxicity against human COLO201 cells assessed as cell viability at 18 uM after 48 hrs by MTT assay; assay type: functional; conditions: COLO 201, 48 h, read-out: Activity
A549 [10] = assay: Cytotoxicity against human A549 cells assessed as cell viability at 18 uM after 48 hrs by MTT assay; assay type: functional; conditions: A549, 48 h, read-out: Activity
NCI-H460 [11] = assay: Cytotoxicity against human NCI-H460 cells assessed as cell viability at 18 uM after 48 hrs by MTT assay; assay type: functional; conditions: NCI-H460, 48 h, read-out: Activity
BXPC-3 [12] = assay: Cytotoxicity against human BxPC3 cells assessed as cell viability at 18 uM after 48 hrs by MTT assay; assay type: functional; conditions: BXPC-3, 48 h, read-out: Activity
PANC-1 [13] = assay: Cytotoxicity against human PANC1 cells assessed as cell viability at 18 uM after 48 hrs by MTT assay; assay type: functional; conditions: PANC-1, 48 h, read-out: Activity
[14] = Cytotoxicity against human MML1 cells assessed as cell viability at 18 uM after 48 hrs by MTT assay; assay type: functional; conditions: read-out: Activity
SK-MEL-2 [15] = assay: Cytotoxicity against human SK-MEL-2 cells assessed as cell viability at 18 uM after 48 hrs by MTT assay; assay type: functional; conditions: SK-MEL-2, 48 h, read-out: Activity
U-87 MG [16] = assay: Cytotoxicity against human U87 cells assessed as cell viability at 18 uM after 48 hrs by MTT assay; assay type: functional, U-87MG ATCC; conditions: read-out: Activity
LN-229 [17] = assay: Cytotoxicity against human LN229 cells assessed as cell viability at 18 uM after 48 hrs by MTT assay; assay type: functional; conditions: LN-229, 48 h, read-out: Activity
[18] = Cmax in mouse at 10 mg/kg, iv by LC-MS/MS method; assay type: ADME, organism-based; design: dose 10 mg/kg, route intravenous; conditions: in vivo
How it was run: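 Mouse iv dosing used polyphenol dissolved in DMSO:ethanol (2:1), with total injected volume never above 30 μL. Plasma levels were measured by previously described methods.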

[19] = Tmax in mouse at 10 mg/kg, iv by LC-MS/MS method; assay type: ADME, organism-based; conditions: in vivo
How it was run: (§1)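 For IV dosing, compound dissolved in DMSO:ethanol (2:1), total volume no more than 30 μL. For oral dosing, compound given in a self-microemulsifying delivery system (60% surfactant, emulsifier OP:Cremophor EL 1:1; 30% PEG 400; 10% ethyl oleate), total volume no more than 100 μL. Plasma levels measured by previously described methods.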

[20] = Plasma concentration in mouse at 100 mg/kg, po at 60 mins by LC-MS/MS method; assay type: ADME, organism-based; how it was run: as §1
[21] = Plasma concentration in mouse at 10 mg/kg, iv at 60 mins by LC-MS/MS method; assay type: ADME, organism-based; how it was run: as §1
[22] = Cmax in mouse at 100 mg/kg, po by HPLC method; assay type: ADME, organism-based; design: dose 100 mg/kg, route oral; conditions: in vivo
How it was run: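 For oral dosing, polyphenol was dissolved in a self-microemulsifying delivery system: 60% surfactant (emulsifier OP:Cremophor EL 1:1), 30% cosurfactant (PEG 400) and 10% oil (ethyl oleate). Total volume given was never above 100 μL. Plasma levels were quantified by previously described methods.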

[23] = Tmax in mouse at 100 mg/kg, po by HPLC method; assay type: ADME, organism-based; conditions: in vivo
How it was run: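 Given orally in a self-microemulsifying delivery system (60% surfactant, emulsifier OP:Cremophor EL 1:1; 30% PEG 400 cosurfactant; 10% ethyl oleate oil), total volume no more than 100 μL. Plasma levels measured by previously described methods.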

Lipid bilayer = assay: Induction of DOPC/n-decane bilayer property changes assessed as concentration required to double gramicidin-induced quencher influx rate by […]
U-87 MG [24] = assay: Cytotoxicity against human U87 cells assessed as decrease in cell viability after 48 hrs by trypan blue exclusion and LDH release
T47D [25] = assay: Cytotoxicity against human T47D cells assessed as decrease in cell viability after 48 hrs by trypan blue exclusion and LDH release
A549 [26] = assay: Cytotoxicity against human A549 cells assessed as decrease in cell viability after 48 hrs by trypan blue exclusion and LDH release; conditions: A549, 48 h
HT-29 [27] = assay: Cytotoxicity against human HT-29 cells assessed as decrease in cell viability after 48 hrs by trypan blue exclusion and LDH release; conditions: HT-29, 48 h
LN-229 [28] = assay: Cytotoxicity against human LN229 cells assessed as decrease in cell viability after 48 hrs by trypan blue exclusion and LDH release; conditions: LN-229, 48 h
COLO 201 [29] = assay: Cytotoxicity against human COLO201 cells assessed as decrease in cell viability after 48 hrs by trypan blue exclusion and LDH release; conditions: COLO 201, 48 h
MDA-MB-231 [30] = assay: Cytotoxicity against human MDA-MB-231 cells assessed as decrease in cell viability after 48 hrs by trypan blue exclusion and LDH release; conditions: MDA-MB-231, 48 h
MDA-MB-231 [31] = assay: Cytotoxicity against human MDA-MB-231 cells assessed as cell viability at 16 uM after 48 hrs by MTT assay; assay type: functional; conditions: MDA-MB-231, 48 h, read-out: Activity
T47D [32] = assay: Cytotoxicity against human T47D cells assessed as cell viability at 16 uM after 48 hrs by MTT assay; assay type: functional; conditions: read-out: Activity
HT-29 [33] = assay: Cytotoxicity against human HT-29 cells assessed as cell viability at 16 uM after 48 hrs by MTT assay; assay type: functional; conditions: HT-29, 48 h, read-out: Activity
COLO 201 [34] = assay: Cytotoxicity against human COLO201 cells assessed as cell viability at 16 uM after 48 hrs by MTT assay; assay type: functional; conditions: COLO 201, 48 h, read-out: Activity
A549 [35] = assay: Cytotoxicity against human A549 cells assessed as cell viability at 16 uM after 48 hrs by MTT assay; assay type: functional; conditions: A549, 48 h, read-out: Activity
NCI-H460 [36] = assay: Cytotoxicity against human NCI-H460 cells assessed as cell viability at 16 uM after 48 hrs by MTT assay; assay type: functional; conditions: NCI-H460, 48 h, read-out: Activity
BXPC-3 [37] = assay: Cytotoxicity against human BxPC3 cells assessed as cell viability at 16 uM after 48 hrs by MTT assay; assay type: functional; conditions: BXPC-3, 48 h, read-out: Activity
PANC-1 [38] = assay: Cytotoxicity against human PANC1 cells assessed as cell viability at 16 uM after 48 hrs by MTT assay; assay type: functional; conditions: PANC-1, 48 h, read-out: Activity
[39] = Cytotoxicity against human MML1 cells assessed as cell viability at 16 uM after 48 hrs by MTT assay; assay type: functional; conditions: read-out: Activity
SK-MEL-2 [40] = assay: Cytotoxicity against human SK-MEL-2 cells assessed as cell viability at 16 uM after 48 hrs by MTT assay; assay type: functional; conditions: SK-MEL-2, 48 h, read-out: Activity
U-87 MG [41] = assay: Cytotoxicity against human U87 cells assessed as cell viability at 16 uM after 48 hrs by MTT assay; assay type: functional, U-87MG ATCC; conditions: read-out: Activity
LN-229 [42] = assay: Cytotoxicity against human LN229 cells assessed as cell viability at 16 uM after 48 hrs by MTT assay; assay type: functional; conditions: LN-229, 48 h, read-out: Activity
[43] = Displacement of [3H]resveratrol from Sprague-Dawley rat brain plasma membranes after 1 hr by beta counting method; assay type: cell membranes

| Structure (SMILES) | IC50 (NCI-H460 [1]) | IC50 (BXPC-3 [2]) | IC50 (PANC-1 [3]) | IC50 [4] | IC50 (SK-MEL-2 [5]) | Cmax [18] | Tmax [19] | concentration at 1 h [20] | concentration at 1 h [21] | Cmax [22] | Tmax [23] | Activity (Lipid bilayer) | IC50 (U-87 MG [24]) | IC50 (T47D [25]) | IC50 (A549 [26]) | IC50 (HT-29 [27]) | IC50 (LN-229 [28]) | IC50 (COLO 201 [29]) | IC50 (MDA-MB-231 [30]) | further results |
| --- | --- | --- | --- | --- | --- | --- | --- | --- | --- | --- | --- | --- | --- | --- | --- | --- | --- | --- | --- | --- |
| O=c1c(-c2ccc(O)cc2)coc2cc(O)cc(O)c12 [GENISTEIN] | 47 µM | 79 µM | 87 µM | 42 µM | 36 µM | 35 µM | 5 min | < 1 µM | < 1 µM | 17 µM | 10 min | 26.7 µM | 55 µM | 48 µM | 64 µM | 50 µM | 44 µM | 73 µM | 43 µM | viability at 18 µM (MDA-MB-231 [6]): 91%; viability at 18 µM (T47D [7]): 93%; viability at 18 µM (HT-29 [8]): 104%; viability at 18 µM (COLO 201 [9]): 100%; viability at 18 µM (A549 [10]): 107%; viability at 18 µM (NCI-H460 [11]): 102%; viability at 18 µM (BXPC-3 [12]): 96%; viability at 18 µM (PANC-1 [13]): 99%; viability at 18 µM [14]: 104%; viability at 18 µM (SK-MEL-2 [15]): 105%; viability at 18 µM (U-87 MG [16]): 98%; viability at 18 µM (LN-229 [17]): 100% |
| Oc1ccc(/C=C/c2cc(O)cc(O)c2)cc1 [RESVERATROL] | 12 µM | 14 µM | 39 µM | 12 µM | 14 µM | 32 µM | 5 min | < 1 µM | < 1 µM | 11 µM | 10 min | 11.3 µM | 20 µM | 25 µM | 16 µM | 27 µM | 11 µM | 37 µM | 15 µM | viability at 16 µM (MDA-MB-231 [31]): 95%; viability at 16 µM (T47D [32]): 99%; viability at 16 µM (HT-29 [33]): 98%; viability at 16 µM (COLO 201 [34]): 96%; viability at 16 µM (A549 [35]): 93%; viability at 16 µM (NCI-H460 [36]): 94%; viability at 16 µM (BXPC-3 [37]): 98%; viability at 16 µM (PANC-1 [38]): 105%; viability at 16 µM [39]: 94%; viability at 16 µM (SK-MEL-2 [40]): 95%; viability at 16 µM (U-87 MG [41]): 99%; viability at 16 µM (LN-229 [42]): 102%; Ki [43]: 0.102 µM |
